Laboratory results: PMC3458564 (Nucleic Acids Research, 2012)
Counter-ions that a name gives are not always drawn.

What was measured:
HCV NS3h [1] = target: T1, HCV NS3h (Hepatitis C virus genotype 1b, UniProt Q9WMX2); experiment: biochemical; type: binding; conditions: for Cy5-dT15-NS3h Binding % Inhibition (LOPAC screen): LOPAC samples at 100 µM, 100 µM
E. coli SSB = E. coli SSB (Escherichia coli, UniProt P0AGE0); experiment: Escherichia coli SSB FP assay; type: binding
HCV NS3h [2] = target: T1, HCV NS3h; experiment: NS3h molecular beacon-based helicase assay; type: biochemical; conditions: for IC50: n=3
[3] = tested on: HCV RLuc replicon in Huh7.5 cells; experiment: HCV Renilla luciferase subgenomic replicon assay; type: cell-based; conditions: Hepatitis C virus, Huh7.5, 72 h, read-out: HCV replicon IC50 ± SD
[4] = Cell Titer-Glo cell viability assay; type: cell-based; conditions: human, Huh-7.5 cells
Summary of the method: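 Huh-7.5 cells carrying a stable HCV Renilla luciferase replicon, seeded at 10 000 cells/well, attached 4–5 h in DMEM with 10% FBS, glutamine, penicillin/streptomycin and non-essential amino acids. Test compound added in DMSO (0.5% final). Incubated 72 h at 37°C, 5% CO2. Cells washed, lysed by shaking in medium plus CellTiter-Glo, 30 min at 23°C. Luminescence read 1 s, normalized to DMSO-only. Triplicates.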

NS3h = target: T2, NS3h (Hepatitis C virus genotype 1b, UniProt Q9WMX2); experiment: NS3h ATP hydrolysis; type: biochemical; conditions: preliminary
T2 sequence (Q9WMX2 1193-1657 limits assumed): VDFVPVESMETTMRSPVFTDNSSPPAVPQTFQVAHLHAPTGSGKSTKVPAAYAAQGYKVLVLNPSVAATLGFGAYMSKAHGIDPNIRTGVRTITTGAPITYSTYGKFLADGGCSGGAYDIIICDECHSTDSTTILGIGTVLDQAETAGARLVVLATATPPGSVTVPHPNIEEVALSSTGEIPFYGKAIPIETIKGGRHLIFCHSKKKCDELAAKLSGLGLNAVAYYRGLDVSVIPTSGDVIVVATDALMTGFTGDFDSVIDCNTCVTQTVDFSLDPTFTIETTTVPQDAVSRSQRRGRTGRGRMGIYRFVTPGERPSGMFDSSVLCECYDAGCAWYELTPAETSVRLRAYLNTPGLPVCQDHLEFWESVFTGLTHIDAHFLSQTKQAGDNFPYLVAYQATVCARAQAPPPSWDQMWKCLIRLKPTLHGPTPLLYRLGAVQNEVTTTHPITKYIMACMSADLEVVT

SSB = SSB (Escherichia coli, UniProt P0AGE0 1-178); experiment: fluorescence polarization
Sequence of SSB (P0AGE0 whole entry): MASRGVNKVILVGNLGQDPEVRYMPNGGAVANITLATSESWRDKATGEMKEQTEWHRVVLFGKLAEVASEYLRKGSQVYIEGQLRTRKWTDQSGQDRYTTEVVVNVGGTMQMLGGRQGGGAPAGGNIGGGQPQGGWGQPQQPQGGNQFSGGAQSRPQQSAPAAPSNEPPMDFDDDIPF

[5] = NS3h helicase assays DNA IC50 ± SD, DNA substrate
[6] = NS3h helicase assays RNA IC50 ± SD, RNA substrate

Sequence of E. coli SSB (P0AGE0 2-178 limits assumed): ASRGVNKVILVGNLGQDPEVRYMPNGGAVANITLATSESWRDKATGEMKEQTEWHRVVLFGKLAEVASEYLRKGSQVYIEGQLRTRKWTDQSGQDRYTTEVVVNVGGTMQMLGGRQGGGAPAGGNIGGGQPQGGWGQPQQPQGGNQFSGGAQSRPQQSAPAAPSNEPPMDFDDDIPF

Molecule: O=C(O)C1=CC(=C(c2ccc(O)c(C(=O)O)c2)c2ccc(O)c(C(=O)O)c2)C=CC1=O [ATA, aurintricarboxylic acid]
- IC50 (HCV NS3h [1]): 1.4 ± 0.1 µM
- Cy5-dT15-NS3h Binding % Inhibition (LOPAC screen) (HCV NS3h [1]): more than 60%
- IC50 (E. coli SSB): 1 ± 0.1 µM
- IC50 (HCV NS3h [2]; [5]): 0.6 ± 0.1 µM
- IC50 (HCV NS3h [2]; [6]): 0.8 ± 0.2 µM
- IC50 [3]: 98 ± 30 µM
- CC50 at 72 h [4]: > 100 µM
- ability of NS3h to cleave ATP in the absence of DNA or RNA (NS3h): inhibits

Molecule: CN1CCN(c2ccc3[nH]c(-c4ccc5[nH]c(-c6ccc(O)cc6)nc5c4)nc3c2)CC1 [H33258]
- effect on FP-based NS3h binding assay (HCV NS3h [1]): increased polarization

Molecule: CCCN(CCCN(C)C)c1cc(/C=C2/Sc3ccccc3N2C)c2ccccc2[n+]1-c1ccccc1 [SYBR green I]
- effect on MBHA (HCV NS3h [2]): inhibit

Molecule: Cc1ccc(C(=O)Nc2ccc(S(=O)(=O)O)c3cc(S(=O)(=O)O)cc(S(=O)(=O)O)c23)cc1NC(=O)c1cccc(NC(=O)Nc2cccc(C(=O)Nc3cc(C(=O)Nc4ccc(S(=O)(=O)O)c5cc(S(=O)(=O)O)cc(S(=O)(=O)O)c45)ccc3C)c2)c1 [Suramin, suramin sodium salt]
- IC50 (HCV NS3h [1]): 3.6 ± 0.3 µM
- Cy5-dT15-NS3h Binding % Inhibition (LOPAC screen) (HCV NS3h [1]): more than 60%
- IC50 (E. coli SSB): 0.3 µM
- IC50 (HCV NS3h [2]; [5]): 3.7 ± 0.7 µM
- IC50 (HCV NS3h [2]; [6]): 8.9 ± 2 µM
- IC50 [3]: 38 ± 9.3 µM
- CC50 at 72 h [4]: > 50 µM

Molecule: CN1/C(=C/C=C/c2cc[n+](CCC[N+](C)(C)C)c3ccccc23)Sc2ccccc21.[I-].[I-] [TO-PRO3]
- effect on FP-based NS3h binding assay (HCV NS3h [1]): increased polarization

Molecule: CC(=O)NCC(=O)O.CC(=O)NCC(=O)O.N=C(N)c1ccc(N=NNc2ccc(C(=N)N)cc2)cc1 [berenil]
- effect on MBHA (HCV NS3h [2]): inhibit

Molecule: Cn1cc(NC(=O)c2cc(NC(=O)CN=C(N)N)cn2C)cc1C(=O)NCCC(=N)N [netropsin]
- effect on MBHA (HCV NS3h [2]): inhibit

Molecule: Nc1ccc2cc3ccc(N)cc3nc2c1 [proflavin]
- effect on MBHA (HCV NS3h [2]): inhibit

Molecule: Nc1ncnc2c1ncn2[C@@H]1O[C@H](COP(=O)(O)CP(=O)(O)OP(=O)([O-])[O-])[C@H](O)C1O.[Li+].[Li+] (stereo partly drawn) [α,β-methylene ATP, alpha,beta-Methylene adenosine 5'-triphosphate dilithium]
- effect on FP-based NS3h binding assay (HCV NS3h [1]): did not inhibit

Molecule: TTTTTTTTTTTTTTT (ssDNA) [Cy5-dT15]
- apparent K (half saturation) (SSB): 9.6 ± 2 nM
